One assay concerns Brevicoryne brassicae. Kind of assay: Insecticidal activity against Brevicoryne brassicae (cabbage aphids) measured in field test. It is filed as functional, organism-based. A digest of the protocol:
(§1)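 Field trials against aphids in northern, middle and southern China used 10% WP and 20% SC formulations. The design was a randomized complete block with five treatments, applied with a hand sprayer. Untreated cabbage or rice served as the control, and imidacloprid 10% WP was the reference.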

In assay [1] the test system is Myzus persicae. Kind of assay: Insecticidal activity against Myzus persicae (green peach aphid) at 25 degC. It is filed as functional. To be noted: read-out: LD50 (the source's name).
Assay [2] has as its system Myzus persicae. Kind of assay: Insecticidal activity against Myzus persicae (green peach aphid) measured in field test. Type of assay: functional, organism-based. An outline of the steps: as §1

Among the data in ChEMBL document CHEMBL3045139, “N'-Nitro-2-hydrocarbylidenehydrazinecarboximidamides: design, synthesis, crystal structure, insecticidal activity, and structure-activity relationships” (2012) are Activity and LC50 values, retold here.

Converted amounts (≈) assume the structure as drawn. The source made the active and inactive calls. No cut-off for these calls is given here.

Regarding `CCCCN(/N=C/c1ccccc1)/C(N)=N/[N+](=O)[O-]`, the outcome with Brevicoryne brassicae and in the assay on Myzus persicae [2] was Active. Also, the LC50 in the assay on Myzus persicae [1] stood at 1800 µg/mL (≈ 6820 µM).

In the case of `N/C(=N\[N+](=O)[O-])N(Cc1ccc(Cl)nc1)/N=C/c1ccc(F)cc1`, the result in the assay with Brevicoryne brassicae and in the assay with Myzus persicae [2] was Active. Further, the LC50 in the assay on Myzus persicae [1] was 1450 µg/mL (≈ 4130 µM).

Take `CCCC/C=N/N(Cc1ccc(Cl)nc1)/C(N)=N/[N+](=O)[O-]` [GUADIPYR]: the outcome in the assay with Brevicoryne brassicae and in the assay on Myzus persicae [2] was Active. Further, the LC50 with Myzus persicae [1] is 25.3 µg/mL (≈ 81 µM).

Consider `COc1ccc(/C=N/N(Cc2ccccc2)/C(N)=N/[N+](=O)[O-])cc1`, for which the result in the assay with Brevicoryne brassicae and in the assay on Myzus persicae [2] was Active. Also, in the assay with Myzus persicae [1], the LC50 worked out at 3840 µg/mL (≈ 11700 µM).

With `CCCCN(/N=C/c1ccc(C)cc1)/C(N)=N/[N+](=O)[O-]`, the result in the assay on Brevicoryne brassicae and with Myzus persicae [2] was Active. Further, the LC50 with Myzus persicae [1] worked out at 1080 µg/mL (≈ 3880 µM).

As to `O=[N+]([O-])/N=C1\NCCN1Cc1ccc(Cl)nc1` [IMIDACLOPRID], the outcome in the assay with Brevicoryne brassicae and in the assay on Myzus persicae [2] was Active. For the same molecule, the LC50 with Myzus persicae [1] was found to be 24.2 µg/mL (≈ 94.7 µM).

For `CCC/C=N/N(CCCC)/C(N)=N/[N+](=O)[O-]`, the result with Brevicoryne brassicae and in the assay with Myzus persicae [2] was Active. Besides, the LC50 with Myzus persicae [1] was determined as 367 µg/mL (≈ 1600 µM).

Regarding `C=CCN(/N=C/c1ccc(C)cc1)/C(N)=N/[N+](=O)[O-]`, the outcome in the assay with Brevicoryne brassicae and in the assay with Myzus persicae [2] was Active. For the same molecule, the LC50 in the assay with Myzus persicae [1] is 744 µg/mL (≈ 2850 µM).

For the molecule `N/C(=N\[N+](=O)[O-])N(Cc1ccc(Cl)nc1)/N=C/c1ccccc1[N+](=O)[O-]`, the outcome in the assay on Brevicoryne brassicae and in the assay on Myzus persicae [2] was Active. The LC50 in the assay on Myzus persicae [1] came out at 357 µg/mL (≈ 946 µM).

Take `CC(C)/C=N/N(Cc1ccc(Cl)nc1)/C(N)=N/[N+](=O)[O-]`: the outcome in the assay on Brevicoryne brassicae and in the assay with Myzus persicae [2] was Active. Also, the LC50 with Myzus persicae [1] worked out at 92.5 µg/mL (≈ 310 µM).

Turning to `CCN(/N=C/c1ccc(C)cc1)/C(N)=N/[N+](=O)[O-]`, the result in the assay with Brevicoryne brassicae and in the assay with Myzus persicae [2] was Active. The LC50 in the assay on Myzus persicae [1] turned out to be 1020 µg/mL (≈ 4110 µM).

For the molecule `C=CCN(/N=C/CCCC)/C(N)=N/[N+](=O)[O-]`, the outcome in the assay with Brevicoryne brassicae and with Myzus persicae [2] was Active. Besides, the LC50 in the assay on Myzus persicae [1] came to 400 µg/mL (≈ 1760 µM).

With `CCCCN(/N=C/c1cccc(OC)c1)/C(N)=N/[N+](=O)[O-]`, the result with Brevicoryne brassicae and in the assay with Myzus persicae [2] was Active. In the assay with Myzus persicae [1], the LC50 came out at 1800 µg/mL (≈ 6130 µM).

In the case of `N/C(=N\[N+](=O)[O-])N(Cc1ccc(Cl)nc1)/N=C/c1ccco1`, the result with Brevicoryne brassicae and with Myzus persicae [2] was Active. Also, the LC50 with Myzus persicae [1] was 345 µg/mL (≈ 1070 µM).

For the molecule `CCCCCC/C=N/N(Cc1ccc(Cl)nc1)/C(N)=N/[N+](=O)[O-]`, the outcome in the assay on Brevicoryne brassicae and in the assay with Myzus persicae [2] was Active. Besides, in the assay on Myzus persicae [1], the LC50 came out at 25.5 µg/mL (≈ 74.7 µM).

For `CC/C=N/N(CC)/C(N)=N/[N+](=O)[O-]`, the outcome in the assay with Brevicoryne brassicae and with Myzus persicae [2] was Active. In addition, the LC50 with Myzus persicae [1] amounted to 523 µg/mL (≈ 2790 µM).

As to `CC/C=N/N(CCC)/C(N)=N/[N+](=O)[O-]`, the result in the assay with Brevicoryne brassicae and with Myzus persicae [2] was Active. Also, in the assay on Myzus persicae [1], the LC50 worked out at 283 µg/mL (≈ 1410 µM).

Regarding `CCC/C=N/N(Cc1ccc(Cl)nc1)/C(N)=N/[N+](=O)[O-]`, the result in the assay on Brevicoryne brassicae and in the assay with Myzus persicae [2] was Active. For the same molecule, the LC50 in the assay on Myzus persicae [1] is 21 µg/mL (≈ 70.3 µM).

On to `C=C/C=N/N(CCCC)/C(N)=N/[N+](=O)[O-]`, for which the outcome in the assay on Brevicoryne brassicae and in the assay on Myzus persicae [2] was Active. For the same molecule, the LC50 with Myzus persicae [1] came to 328 µg/mL (≈ 1540 µM).

As for `C=CCN(/N=C/c1ccccc1Cl)/C(N)=N/[N+](=O)[O-]`, the result with Brevicoryne brassicae and in the assay on Myzus persicae [2] was Active. Besides, the LC50 in the assay on Myzus persicae [1] came out at 362 µg/mL (≈ 1290 µM).
